Columns and labels:
A549 cells = experiment: PD-L1 and EVs in A549 cells treated with GW4869; format: cell-based, human; conditions: 10 μmol/L
In short: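 A549 or LSD1-knockout A549 cells (lentiviral editing, antibiotic selection, PCR/sequencing check, single-cell cloning) are treated ± 10 μmol/L GW4869. Conditioned medium is spun 3000 × g, 10 min, 4 °C. EVs are precipitated with an equal volume of isolation reagent at 4 °C, pelleted 10,000 × g, 60 min, 4 °C, and PBS-washed. Characterisation by TEM/NTA. PD-L1, ALIX, TSG101 and CD9 are detected by western blot from equal cell numbers.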

LLC tumor-bearing mice = experiment: In vivo biodistribution; design: species or system mouse; conditions: i.v., over time
In short: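 Cy5.5-loaded liposomes stand in for drug and anti-PD1. Free Cy5.5 or Cy5.5-nanoparticles (3 mg/kg Cy5.5 equivalent) are injected via the tail vein into LLC tumour-bearing nude mice. Mice are imaged under anaesthesia at 2, 4, 6, 8, 12 and 24 h (λex/λem 680/704 nm). Mean tumour ROI fluorescence is quantified. Organs and tumours are imaged ex vivo at 24 h.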

Molecule: O=C(/C=C/c1ccc(/C=C/C(=O)Nc2ccc(C3=NCCN3)cc2)cc1)Nc1ccc(C2=NCCN2)cc1 [GW4869]
- levels of EVs and EVs-PD-L1 (A549 cells; A549 cells): reduced
- membrane PD-L1 and total PD-L1 (A549 cells; A549 cells): significant accumulation
- membrane PD-L1 (A549 cells; LSD1-knockout A549 cells): induced the accumulation

Molecule: Cy5.5
- accumulation at the tumor site compared with Cy5.5-FPNs (LLC tumor-bearing mice): much lower
